Data on two molecules can be found in ChEMBL document CHEMBL1142449 (Bioorg Med Chem, 2008).

Common to all, as to format: cell-based
The target of assay [1] is T1, Neurotensin receptor type 1 (Homo sapiens, UniProt P30989). Put plainly: Displacement of [3H]SR48692 from wild type human NTR1 expressed in HEK293 cells. In a few lines: (§1)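 Membranes from HEK-293 cells transiently transfected (CaHPO4 method) with wild-type or EL1-mutant hNTR1 cDNA and harvested 48 h post-transfection. Homologous competition binding with 0.8 nM [3H]SR 48692 (81 Ci/mmol), adapted to 96-well format. Curves normalized per receptor, 4–6 experiments in triplicate. Kd and Bmax given with 95% confidence intervals.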
(In general: In a radioligand displacement assay an active substance lowers the binding of a labelled ligand.)

Assay [2] has as its system Neurotensin receptor type 1 (Homo sapiens), P30989 [F127A]. Put plainly: (§2) Displacement of [3H]SR48692 from human NTR1 extracellular loop 1 F127A mutant expressed in HEK293 cells. In a few lines:
as §1

Assay [3] deals with Neurotensin receptor type 1 (Homo sapiens, UniProt P30989, F127A). The description is as §2. In a few lines: as §1
The test system of assay [4] is Neurotensin receptor type 1 (Homo sapiens), P30989 [H131A]. Put plainly: (§3) Displacement of [3H]SR48692 from human NTR1 extracellular loop 1 H131A mutant expressed in HEK293 cells. In a few lines:
as §1

For assay [5], the target named is Neurotensin receptor type 1 (Homo sapiens, UniProt P30989, H131A). Described as §3. The method, boiled down: as §1
The subject of assay [6] is Neurotensin receptor type 1 (Homo sapiens), P30989 [P133A]. Description: (§4) Displacement of [3H]SR48692 from human NTR1 extracellular loop 1 P133A mutant expressed in HEK293 cells. In a few lines:
as §1

In assay [7] the target is Neurotensin receptor type 1 (Homo sapiens, UniProt P30989, P133A). Described as §4. The method, boiled down: as §1
Assay [8] deals with Neurotensin receptor type 1 (Homo sapiens), P30989 [W134A]. Put plainly: (§5) Displacement of [3H]SR48692 from human NTR1 extracellular loop 1 W134A mutant expressed in HEK293 cells. In a few lines:
as §1

Assay [9] concerns the target Neurotensin receptor type 1 (Homo sapiens, UniProt P30989, W134A). The description is as §5. The method, boiled down: as §1
In assay [10] the test system is Neurotensin receptor type 1 (Homo sapiens), P30989 [F136A]. Description: (§6) Displacement of [3H]SR48692 from human NTR1 extracellular loop 1 F136A mutant expressed in HEK293 cells. In a few lines:
as §1

In assay [11] the target is Neurotensin receptor type 1 (Homo sapiens, UniProt P30989, F136A). Described as §6. The method, boiled down:
as §1

Assay [12] relates to Neurotensin receptor type 1 (Homo sapiens), P30989 [W129A]. Description: (§7) Displacement of [3H]SR48692 from human NTR1 extracellular loop 1 W129A mutant expressed in HEK293 cells. The method, boiled down: as §1
Assay [13] concerns the target Neurotensin receptor type 1 (Homo sapiens, UniProt P30989, W129A). The description is as §7. The method, boiled down:
as §1

The target in assay [14] is T1, Neurotensin receptor type 1. Put plainly: Displacement of [3H]NT(8-13) from wild type human NTR1 expressed in HEK293 cells.

T1 sequence (P30989 whole entry): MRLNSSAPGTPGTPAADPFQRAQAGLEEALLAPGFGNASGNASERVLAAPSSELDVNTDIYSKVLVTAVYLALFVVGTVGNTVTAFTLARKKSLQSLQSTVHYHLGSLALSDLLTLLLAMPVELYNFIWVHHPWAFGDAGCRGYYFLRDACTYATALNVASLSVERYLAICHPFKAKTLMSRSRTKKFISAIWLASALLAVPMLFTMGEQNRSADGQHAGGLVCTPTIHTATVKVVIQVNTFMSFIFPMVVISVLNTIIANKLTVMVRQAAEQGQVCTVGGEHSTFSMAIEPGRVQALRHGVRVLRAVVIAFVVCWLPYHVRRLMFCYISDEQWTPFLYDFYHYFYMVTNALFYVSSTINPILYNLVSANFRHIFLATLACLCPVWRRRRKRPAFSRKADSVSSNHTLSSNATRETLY
Chain of Neurotensin receptor type 1 (Homo sapiens, UniProt P30989, W134A) (P30989 whole entry W134A): as the sequence (P30989 whole entry) above, with W134A counted along it
Chain of Neurotensin receptor type 1 (Homo sapiens), P30989 [W134A] (P30989 whole entry W134A): as the sequence (P30989 whole entry) above, with W134A counted along it
Chain of Neurotensin receptor type 1 (Homo sapiens), P30989 [H131A] (P30989 whole entry H131A): as the sequence (P30989 whole entry) above, with H131A counted along it
Chain of Neurotensin receptor type 1 (Homo sapiens, UniProt P30989, H131A) (P30989 whole entry H131A): as the sequence (P30989 whole entry) above, with H131A counted along it
Chain of Neurotensin receptor type 1 (Homo sapiens, UniProt P30989, F136A) (P30989 whole entry F136A): as the sequence (P30989 whole entry) above, with F136A counted along it
Chain of Neurotensin receptor type 1 (Homo sapiens), P30989 [F136A] (P30989 whole entry F136A): as the sequence (P30989 whole entry) above, with F136A counted along it
Chain of Neurotensin receptor type 1 (Homo sapiens, UniProt P30989, P133A) (P30989 whole entry P133A): as the sequence (P30989 whole entry) above, with P133A counted along it
Chain of Neurotensin receptor type 1 (Homo sapiens), P30989 [P133A] (P30989 whole entry P133A): as the sequence (P30989 whole entry) above, with P133A counted along it
Chain of Neurotensin receptor type 1 (Homo sapiens), P30989 [W129A] (P30989 whole entry W129A): as the sequence (P30989 whole entry) above, with W129A counted along it
Chain of Neurotensin receptor type 1 (Homo sapiens, UniProt P30989, W129A) (P30989 whole entry W129A): as the sequence (P30989 whole entry) above, with W129A counted along it
Chain of Neurotensin receptor type 1 (Homo sapiens), P30989 [F127A] (P30989 whole entry F127A): as the sequence (P30989 whole entry) above, with F127A counted along it
Chain of Neurotensin receptor type 1 (Homo sapiens, UniProt P30989, F127A) (P30989 whole entry F127A): as the sequence (P30989 whole entry) above, with F127A counted along it

In the case of `COc1cccc(OC)c1-c1cc(C(=O)NC2(C(=O)O)C3CC4CC(C3)CC2C4)nn1-c1ccnc2cc(Cl)ccc12` (stereo not given) [REMINERTANT], the Bmax was found to be 15 pmol/mg in assay [1]; 18 pmol/mg in [2]; 16 pmol/mg in assay [4]; 9.3 pmol/mg in [6]; 10 pmol/mg in assay [8]; 10 pmol/mg in assay [10]. In assay [12], this molecule returned a Bmax of 9.4 pmol/mg. In addition, the Kd (in general, a measure of binding affinity in units of concentration) in assay [1] came out at 8.9 nM; in assay [3] it was 19 nM; in assay [5], 8.4 nM; in assay [7], 9.2 nM; in assay [9], 23 nM; in assay [11] it was 33 nM. In addition, the Kd in assay [13] came out at 27 nM.

As to `CC[C@H](C)[C@H](NC(=O)[C@H](Cc1ccc(O)cc1)NC(=O)[C@@H]1CCCN1C(=O)[C@H](CCCNC(=N)N)NC(=O)[C@@H](N)CCCNC(=N)N)C(=O)NC1(C(=O)O)C2CC3CC(C2)CC1C3` (stereo not given in full), in assay [14], the Ki (in general, a dissociation constant, usually derived from enzyme kinetics or from competition with a known ligand) was 2.4 nM.
